SMILES strings stand for the structures. ≈ marks a conversion by molar mass, not a printed value. Square brackets hold non-standard residues; d marks the D form. Peptide text beside a SMILES is read from it. * marks the point of attachment. Dha = C=C(N)C(=O)O; X1 = O=C(c1cscn1)*

For one data set, the system named is Bacillus subtilis. Kind of data set: Antibacterial activity against Bacillus subtilis ATCC 6633 assessed as growth inhibition after 24 hrs by CLSI M7-A9 broth microdilution method. The conditions noted are these: ATCC 6633, 24 h. It is filed as functional. Put shortly: (§1)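 Isolates from frozen stocks subcultured at least twice on sheep blood agar and grown 24 h before testing. Inoculum made by direct suspension in saline to 0.5 McFarland turbidity. MIC determined by broth microdilution in Mueller-Hinton broth following CLSI M7-A9, incubated at 35 °C for 24 h.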
A general note: In broth dilution the organism is exposed to a series of concentrations in liquid medium.

A further data set has as its system Staphylococcus aureus. The experiment in a line: Antibacterial activity against Staphylococcus aureus assessed as growth inhibition after 24 hrs by CLSI M7-A9 broth microdilution method. It is filed as functional. Put shortly: as §1
For another data set, the system named is Cutibacterium acnes. The experiment in a line: Antibacterial activity against Propionibacterium acnes assessed as growth inhibition after 24 hrs by CLSI M11-A8 broth microdilution method. It is filed as functional. Put shortly:
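This anaerobe was subcultured at least twice from frozen stock on supplemented Brucella agar and grown 48 h before testing. Inoculum was a direct saline suspension at 0.5 McFarland. MIC was by microdilution in Brucella broth with hemin (5 μg/mL), vitamin K1 and 5% lysed horse blood per CLSI M11-A8, 35 °C for 24 h under anaerobic conditions.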

The next data set deals with Micrococcus luteus. The experiment in a line: Antibacterial activity against Micrococcus luteus ATCC 9341 assessed as growth inhibition after 24 hrs by CLSI M7-A9 broth microdilution method. The following applies: ATCC 9341, 24 h. It is filed as functional. The gist of the method:
as §1

Data set [1] is described as follows: Solubility of the compound in 0.1 M phosphate buffer after 48 hrs by spectrophotometer analysis. The class given is physicochemical. The gist of the method: (§2)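 About 1 mg of solid was combined with a known volume of solvent so that the solution was saturated. It was vortexed 1 min, shaken 48 h and centrifuged at 10000 rpm for 3 min. Dissolved compound in the supernatant was measured by absorbance at 304 nm.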

Data set [2] in a line: Solubility of the compound in water after 48 hrs by spectrophotometer analysis. It is filed as physicochemical. Put shortly:
as §2

With `C=C(NC(=O)[C@@H]1CCCN1C(=O)[C@H](C)NC(=O)C(=C)NC(=O)c1csc(-c2ccc3c(n2)-c2csc(n2)-c2csc(n2)[C@@H]2CCCN2C(=O)[C@H](Cc2ccc(O)cc2)NC(=O)C2CSC(=N2)[C@H](Cc2ccccc2)NC(=O)c2csc(n2)[C@H](CC(N)=O)NC(=O)c2nc-3oc2C)n1)C(N)=O` (stereo partly drawn), the MIC with Bacillus subtilis is 0.5 µg/mL (≈ 0.346 µM); in the data set with Staphylococcus aureus it was 0.5 µg/mL (≈ 0.346 µM); in the data set on Cutibacterium acnes, 0.5 µg/mL (≈ 0.346 µM); in the data set on Micrococcus luteus, 1 µg/mL (≈ 0.691 µM).

With `C=C(NC(=O)[C@@H]1CCCN1C(=O)[C@H](C)NC(=O)C(=C)NC(=O)c1csc(-c2ccc3c(n2)-c2csc(n2)-c2csc(n2)[C@@H]2CCCN2C(=O)[C@H](Cc2ccc(O)cc2)NC(=O)c2csc(n2)[C@H](Cc2ccccc2)NC(=O)c2csc(n2)[C@H](CC(N)=O)NC(=O)c2nc-3oc2C)n1)C(N)=O`, the MIC with Bacillus subtilis was determined as 0.5 µg/mL (≈ 0.346 µM); in the data set on Staphylococcus aureus it was 0.5 µg/mL (≈ 0.346 µM); in the data set with Cutibacterium acnes it was 8 µg/mL (≈ 5.54 µM); in the data set on Micrococcus luteus, 2 µg/mL (≈ 1.38 µM).

On to `C=C(NC(=O)C(=C)NC(=O)[C@@H]1CCCN1C(=O)[C@H](C)NC(=O)C(=C)NC(=O)c1csc(-c2ccc3c(n2)-c2csc(n2)-c2csc(n2)[C@@H]2CCCN2C(=O)[C@H](Cc2ccc(O)cc2)NC(=O)[C@H]2CSC(=N2)[C@H](Cc2ccccc2)NC(=O)c2csc(n2)[C@H](CC(N)=O)NC(=O)c2nc-3oc2C)n1)C(N)=O`, for which the MIC in the data set on Bacillus subtilis came out at 0.25 µg/mL (≈ 0.165 µM); in the data set on Staphylococcus aureus it was 0.25 µg/mL (≈ 0.165 µM); with Cutibacterium acnes, 0.125 µg/mL (≈ 0.0825 µM); in the data set on Micrococcus luteus it was 0.5 µg/mL (≈ 0.33 µM).

As for `CCOC(=O)c1csc(-c2ccc3c(n2)-c2csc(n2)-c2csc(n2)[C@@H]2CCCN2C(=O)[C@H](Cc2ccc(O)cc2)NC(=O)C2CSC(=N2)[C@H](Cc2ccccc2)NC(=O)c2csc(n2)[C@H](CC(N)=O)NC(=O)c2nc-3oc2C)n1` (stereo partly drawn), the MIC in the data set with Bacillus subtilis was 8 µg/mL (≈ 6.84 µM); with Staphylococcus aureus, > 8 µg/mL; with Cutibacterium acnes it was 4 µg/mL (≈ 3.42 µM); with Micrococcus luteus, 4 µg/mL (≈ 3.42 µM).

`C=C(NC(=O)C(=C)NC(=O)[C@@H]1CCCN1C(=O)[C@H](C)NC(=O)C(=C)NC(=O)c1csc(-c2ccc3c(n2)-c2csc(n2)-c2csc(n2)[C@@H]2CCCN2C(=O)[C@H](Cc2ccc(O)cc2)NC(=O)c2csc(n2)[C@H](Cc2ccccc2)NC(=O)c2csc(n2)[C@H](CC(N)=O)NC(=O)c2nc-3oc2C)n1)C(N)=O`: the MIC in the data set on Bacillus subtilis is 1 µg/mL (≈ 0.661 µM); in the data set with Staphylococcus aureus it was 0.5 µg/mL (≈ 0.33 µM); in the data set on Cutibacterium acnes it was 8 µg/mL (≈ 5.28 µM); with Micrococcus luteus it was 2 µg/mL (≈ 1.32 µM).

As to `CCOC(=O)c1csc(-c2ccc3c(n2)-c2csc(n2)-c2csc(n2)[C@@H]2CCCN2C(=O)[C@H](Cc2ccc(O)cc2)NC(=O)c2csc(n2)[C@H](Cc2ccccc2)NC(=O)c2csc(n2)[C@H](CC(N)=O)NC(=O)c2nc-3oc2C)n1`, the MIC with Bacillus subtilis was > 8 µg/mL; in the data set on Staphylococcus aureus, > 8 µg/mL; with Cutibacterium acnes, 4 µg/mL (≈ 3.43 µM); in the data set on Micrococcus luteus, 2 µg/mL (≈ 1.71 µM).

Take `Cc1oc2nc1C(=O)N[C@@H](CC(N)=O)c1nc(cs1)C(=O)N[C@@H](Cc1ccccc1)c1nc(cs1)C(=O)N[C@@H](Cc1ccc(O)cc1)C(=O)N1CCC[C@H]1c1nc(cs1)-c1nc(cs1)-c1nc(-c3nc(C(=O)O)cs3)ccc1-2`: the MIC is 8 µg/mL (≈ 7.02 µM) in the data set on Bacillus subtilis, 2 µg/mL (≈ 1.76 µM) in the data set with Staphylococcus aureus, 2 µg/mL (≈ 1.76 µM) in the data set on Cutibacterium acnes and > 8 µg/mL in the data set on Micrococcus luteus. Besides, in data set [1], the concentration in solution (solubility at 48 h) was 23 µg/mL (≈ 20.2 µM).

Turning to `Cc1oc2nc1C(=O)N[C@@H](CC(N)=O)c1nc(cs1)C(=O)N[C@@H](Cc1ccccc1)c1nc(cs1)C(=O)N[C@@H](Cc1ccc(O)cc1)C(=O)N1CCC[C@H]1c1nc(cs1)-c1nc(cs1)-c1nc(-c3nc(C(N)=O)cs3)ccc1-2`, the MIC in the data set on Bacillus subtilis is 8 µg/mL (≈ 7.03 µM); with Staphylococcus aureus it was 1 µg/mL (≈ 0.878 µM); in the data set on Cutibacterium acnes, 8 µg/mL (≈ 7.03 µM); in the data set on Micrococcus luteus, > 8 µg/mL. In data set [1], this compound returned a solubility at 48 h of 7 µg/mL (≈ 6.15 µM).

For the compound `C=C(NC(=O)c1csc(-c2ccc3c(n2)-c2csc(n2)-c2csc(n2)[C@@H]2CCCN2C(=O)[C@H](Cc2ccc(O)cc2)NC(=O)c2csc(n2)[C@H](Cc2ccccc2)NC(=O)c2csc(n2)[C@H](CC(N)=O)NC(=O)c2nc-3oc2C)n1)C(=O)N[C@@H](C)C(=O)N1CCC[C@H]1C(N)=O`, the MIC in the data set on Bacillus subtilis turned out to be 8 µg/mL (≈ 5.82 µM); in the data set on Staphylococcus aureus, 0.5 µg/mL (≈ 0.363 µM); in the data set on Cutibacterium acnes, 4 µg/mL (≈ 2.91 µM); in the data set with Micrococcus luteus, 2 µg/mL (≈ 1.45 µM).

Consider `C=C(NC(=O)c1csc(-c2ccc3c(n2)-c2csc(n2)-c2csc(n2)[C@@H]2CCCN2C(=O)[C@H](Cc2ccc(O)cc2)NC(=O)C2CSC(=N2)[C@H](Cc2ccccc2)NC(=O)c2csc(n2)[C@H](CC(N)=O)NC(=O)c2nc-3oc2C)n1)C(=O)N[C@@H](C)C(=O)N1CCC[C@H]1C(N)=O` (stereo partly drawn), for which the MIC in the data set on Bacillus subtilis is 0.25 µg/mL (≈ 0.181 µM); in the data set on Staphylococcus aureus, 0.25 µg/mL (≈ 0.181 µM); in the data set on Cutibacterium acnes, 0.125 µg/mL (≈ 0.0907 µM); in the data set with Micrococcus luteus, 0.5 µg/mL (≈ 0.363 µM).

Regarding `C=C(NC(=O)C(=C)NC(=O)[C@@H]1CCCN1C(=O)[C@H](C)NC(=O)C(=C)NC(=O)c1cscn1)C(N)=O` (X1-[Dha]AP[Dha][Dha]-NH2), the minimal inhibitory concentration (MIC) in the data set on Bacillus subtilis is > 8 µg/mL; with Staphylococcus aureus, > 8 µg/mL; in the data set on Cutibacterium acnes, 8 µg/mL (≈ 15.9 µM); in the data set on Micrococcus luteus, 2 µg/mL (≈ 3.97 µM). The solubility at 48 h was determined as 4660 µg/mL (≈ 9260 µM) in data set [2] and 6650 µg/mL (≈ 13200 µM) in data set [1].

As to `Cc1oc2nc1C(=O)N[C@@H](CC(N)=O)c1nc(cs1)C(=O)N[C@@H](Cc1ccccc1)c1nc(cs1)C(=O)N[C@@H](Cc1ccc(O)cc1)C(=O)N1CCC[C@H]1c1nc(cs1)-c1nc(cs1)-c1nc(-c3nc(C(=O)N[C@H]4CC[C@H](C(=O)O)CC4)cs3)ccc1-2`, the MIC in the data set with Bacillus subtilis worked out at 0.03 µg/mL (≈ 0.0237 µM); with Staphylococcus aureus, 0.03 µg/mL (≈ 0.0237 µM); with Cutibacterium acnes it was 0.06 µg/mL (≈ 0.0474 µM); with Micrococcus luteus it was 0.5 µg/mL (≈ 0.395 µM). In addition, in data set [1], the solubility at 48 h was found to be 18 µg/mL (≈ 14.2 µM).

For orientation: MIC means the least concentration at which growth counts as inhibited. By solubility is commonly meant how much of the substance goes into solution per volume. Lower therefore signals little dissolved substance.

The values are drawn from ChEMBL document CHEMBL3259713, “Dissecting the structure of thiopeptides: assessment of thiazoline and tail moieties of baringolin and antibacterial activity optimization” (J Med Chem, 2014).
